{"data": "Published values gathered from unrelated publications", "target": "Ephrin type-A receptor 8 (EPHA8, Homo sapiens, UniProt P29322)", "One construct used (P29322 28-1005)": "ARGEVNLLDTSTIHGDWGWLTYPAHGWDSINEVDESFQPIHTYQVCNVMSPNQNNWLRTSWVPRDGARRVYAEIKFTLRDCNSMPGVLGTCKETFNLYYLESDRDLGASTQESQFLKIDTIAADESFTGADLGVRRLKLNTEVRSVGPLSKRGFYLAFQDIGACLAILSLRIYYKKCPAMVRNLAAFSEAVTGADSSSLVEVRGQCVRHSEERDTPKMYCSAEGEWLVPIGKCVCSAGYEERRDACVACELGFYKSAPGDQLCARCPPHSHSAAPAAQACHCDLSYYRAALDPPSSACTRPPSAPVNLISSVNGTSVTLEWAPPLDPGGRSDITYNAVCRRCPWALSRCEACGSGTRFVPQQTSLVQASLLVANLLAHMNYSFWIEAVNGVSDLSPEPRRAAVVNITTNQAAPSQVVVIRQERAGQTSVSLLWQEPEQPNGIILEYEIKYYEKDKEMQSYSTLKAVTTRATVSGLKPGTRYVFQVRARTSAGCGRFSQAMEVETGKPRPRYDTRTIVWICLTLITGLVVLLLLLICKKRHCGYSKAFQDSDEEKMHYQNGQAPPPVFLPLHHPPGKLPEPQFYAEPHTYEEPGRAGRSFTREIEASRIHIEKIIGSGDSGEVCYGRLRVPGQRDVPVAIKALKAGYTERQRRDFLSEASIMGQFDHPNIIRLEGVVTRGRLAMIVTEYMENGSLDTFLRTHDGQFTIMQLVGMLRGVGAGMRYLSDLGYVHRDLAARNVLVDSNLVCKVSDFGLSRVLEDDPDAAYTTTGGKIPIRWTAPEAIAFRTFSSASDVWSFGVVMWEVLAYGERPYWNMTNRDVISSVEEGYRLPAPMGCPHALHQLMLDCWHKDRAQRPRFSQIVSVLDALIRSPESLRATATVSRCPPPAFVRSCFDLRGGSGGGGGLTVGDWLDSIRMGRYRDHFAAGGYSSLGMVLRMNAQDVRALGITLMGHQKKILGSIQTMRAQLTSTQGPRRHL"}
{"SMILES": "CC(C)(O)[C@H]1CC[C@H](Nc2ccc3ncc(-c4cccc(C(F)(F)F)c4)n3n2)CC1", "read-out": "enzyme activity", "mode": "inhibitor", "tested at": "1 µM", "endpoint": "remaining activity", "result": "84.3%"}
{"SMILES": "CNC(=O)c1cc(Oc2ccc(NC(=O)Nc3ccc(Cl)c(C(F)(F)F)c3)cc2)ccn1", "read-out": "enzyme activity", "mode": "inhibitor", "tested at": "0.3 µM", "endpoint": "inhibition", "result": "23%"}
{"SMILES": "CCCOc1ccc([C@H]2[C@H](C(=O)O)[C@@H](c3ccc4c(c3)OCO4)CN2CC(=O)Nc2c(CC)cccc2CC)cc1", "read-out": "cell-free assay", "technique": "competition with immobilised ligand", "tested at": "1 µM", "endpoint": "remaining binding", "result": "98%"}
{"SMILES": "COc1cc(-c2cc(-c3ccc(N4CCNCC4)cc3)cnc2C)cc(OC)c1OC", "read-out": "enzyme activity", "mode": "inhibitor", "tested at": "0.1 µM", "endpoint": "inhibition", "result": "3%"}
{"SMILES": "COc1cc2ncnc(Nc3ccc(Oc4ccccc4)c(C)c3C)c2cc1OC", "read-out": "enzyme activity", "mode": "inhibitor", "tested at": "1 µM", "endpoint": "inhibition", "result": "6%"}
{"SMILES": "Cc1sc(C(=O)NC2COC2)cc1-n1cc(NC(=O)Nc2c(F)cccc2Cl)cn1", "read-out": "enzyme activity", "mode": "inhibitor", "tested at": "10 µM", "endpoint": "remaining activity", "result": "91.7%"}
{"SMILES": "Cc1ccc(NC(=O)c2ccc(C)c(C(F)(F)F)c2)cc1C#Cc1nn(C2CCC(O)CC2)c2ncnc(N)c12 (stereo not drawn)", "read-out": "cell-free assay", "tested at": "10 µM", "endpoint": "remaining signal", "result": "2%"}
{"SMILES": "Cc1nc(Cc2cccc(C(F)(F)F)c2)sc1-c1ccc(C(N)=O)nc1", "read-out": "cell-free assay", "technique": "competition with immobilised ligand", "tested at": "1 µM", "endpoint": "remaining binding", "result": "100%"}
{"SMILES": "CCCOc1ccc(OC)c(F)c1C(=O)c1ccc(C(=O)N[C@@H]2CNC[C@H]2NC(=O)c2ccc3[nH]ncc3c2)cc1", "read-out": "enzyme activity", "mode": "inhibitor", "tested at": "10 µM", "endpoint": "remaining activity", "result": "95%"}
{"SMILES": "N#CCCc1ccc2c(c1)-c1[nH]c3ccc([N+](=O)[O-])cc3c1CC(=O)N2", "read-out": "cell-free assay", "tested at": "0.5 µM", "endpoint": "remaining signal", "result": "105%"}
{"SMILES": "Cc1ccc(C(=O)NCc2ccsc2)cc1C#Cc1cn(C(C)C)c2ncnc(N)c12", "read-out": "enzyme activity", "mode": "inhibitor", "tested at": "1 µM", "endpoint": "activity vs control", "result": "6%"}
{"SMILES": "O=C1CCc2cc(Nc3cc(OC4CCOCC4)c([N+](=O)[O-])cc3Cl)ccc2N1", "read-out": "cell-free assay", "technique": "competition with immobilised ligand", "tested at": "1 µM", "endpoint": "remaining binding", "result": "100%"}
{"SMILES": "CCN(CC)c1ccc(C2=NNC(=O)CC2C)cc1[N+](=O)[O-] (stereo not drawn)", "read-out": "enzyme activity", "mode": "inhibitor", "tested at": "10 µM", "endpoint": "remaining activity", "result": "115%"}
{"SMILES": "Cc1ccc(Nc2nccc(N(C)c3ccc4c(C)n(C)nc4c3)n2)cc1S(N)(=O)=O", "read-out": "enzyme activity", "mode": "inhibitor", "tested at": "10 µM", "endpoint": "inhibition", "result": "81%"}
{"SMILES": "CC(C)(C)c1nc2c(s1)c1nc(N)ncc1c1ccc(NS(=O)(=O)c3c(F)cccc3F)c(F)c12", "read-out": "enzyme activity", "mode": "inhibitor", "technique": "radiometric", "tested at": "1 µM", "endpoint": "remaining activity", "result": "95%"}
{"SMILES": "O=C(O)c1cc(-c2ccc(C3CCNCC3)cc2)c2ccc(-c3ccc(C(F)(F)F)cc3)cc2c1", "read-out": "cell-free assay", "technique": "competition with immobilised ligand", "tested at": "1 µM", "endpoint": "remaining binding", "result": "100%"}
{"SMILES": "O=C1NC(=O)c2cc(Nc3ccc(F)cc3)c(Nc3ccc(F)cc3)cc21", "read-out": "cell-free assay", "tested at": "0.5 µM", "endpoint": "remaining signal", "result": "95.5%"}
{"SMILES": "O=C(NC[C@@H]1[C@H]2CN(C(=O)OCc3cc(C(F)(F)F)cc(C(F)(F)F)c3)C[C@@H]12)c1ccc2[nH]nnc2c1", "read-out": "cell-free assay", "technique": "competition with immobilised ligand", "tested at": "1 µM", "endpoint": "remaining binding", "result": "100%"}
{"SMILES": "O=C(Nc1cnn(-c2csc(C(=O)NC3COC3)c2)c1)Nc1ccccc1Cl", "read-out": "enzyme activity", "mode": "inhibitor", "tested at": "5 µM", "endpoint": "remaining activity", "result": "103%"}
{"SMILES": "CO[C@H]1CC[C@H](CNc2ccc(S(=O)(=O)NC(=O)c3ccc(N4CCN(CC5=C(c6ccc(Cl)cc6)CC(C)(C)CC5)CC4)cc3Oc3cnc4[nH]ccc4c3)cc2[N+](=O)[O-])CC1", "read-out": "cell-free assay", "technique": "competition with immobilised ligand", "tested at": "1 µM", "endpoint": "remaining binding", "result": "84%"}
{"SMILES": "Nc1ncnc2occ(-c3ccc(NC(=O)Nc4cc(C(F)(F)F)ccc4F)cc3)c12", "read-out": "cell-free assay", "tested at": "20 µM", "endpoint": "remaining signal", "result": "0%"}
